The source of these data is ChEMBL document CHEMBL5108003, “Identification of 2-hydroxybenzoic acid derivatives as selective SIRT5 inhibitors” (Eur J Med Chem, 2022).

One assay addresses T1, NAD-dependent protein deacylase sirtuin-5, mitochondrial (Homo sapiens, UniProt Q9NXA8). The assay is described as follows: Inhibition of human SIRT5 using fluorogenic substrate preincubated for 1 hr in presence of NAD followed by substrate addition and measured after 15 to 30 mins by trypsin-coupled fluorescence plate reader analysis.
Target sequence in this assay (Q9NXA8 whole entry): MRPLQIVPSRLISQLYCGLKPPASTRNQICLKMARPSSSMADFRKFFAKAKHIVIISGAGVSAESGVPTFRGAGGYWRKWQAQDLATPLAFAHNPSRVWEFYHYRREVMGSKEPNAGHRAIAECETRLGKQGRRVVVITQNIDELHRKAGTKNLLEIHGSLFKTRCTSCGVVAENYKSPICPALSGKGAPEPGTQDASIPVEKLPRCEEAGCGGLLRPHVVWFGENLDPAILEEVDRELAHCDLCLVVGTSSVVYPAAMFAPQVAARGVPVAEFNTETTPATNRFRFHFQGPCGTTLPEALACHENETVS
In general, IC50 refers to the concentration at which inhibition is half-maximal. Consider `O=C(O)c1ccc(NC(=S)Nc2nc(-c3cccc(C(F)(F)F)c3)cs2)cc1O`, for which the half-inhibitory concentration (IC50) came to 26.8 µM.

In the case of `CC(=O)Nc1ccc(-c2csc(Nc3ccc(C(=O)O)cc3)n2)cc1`, the IC50 worked out at 201 µM. In the case of `CCOC(=O)c1ccc(Nc2nc(-c3ccc(NC(C)=O)cc3)cs2)cc1O`, the IC50 was greater than 400 µM. As to `O=C(O)c1ccc(NC(=S)Nc2nc(-c3ccc(C(F)(F)F)cc3)cs2)cc1O`, the concentration for half-maximal inhibition (IC50) was found to be 24.3 µM.

The target of another assay is T1, NAD-dependent protein deacylase sirtuin-5, mitochondrial. The assay is described as follows: Stabilization of wild type human SIRT5 assessed as melting temperature at 100 uM by thermal shift assay. In outline:
(§1)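 Recombinant wild-type SIRT5 at 0.2 mg/ml final in 20 mM Bis-Tris propane pH 7.5 with 150 mM NaCl. The dye was 0.1 mM 1,8-ANS, and compound was at 100 μM with DMSO as the vehicle reference. Wells were overlaid with silicon oil and heated continuously from 25 °C to 90 °C. Tm came from fluorescence melt curves versus the DMSO control. Each reaction was run in quadruplicate.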
Target sequence in this assay (Q9NXA8 37-310 limits assumed): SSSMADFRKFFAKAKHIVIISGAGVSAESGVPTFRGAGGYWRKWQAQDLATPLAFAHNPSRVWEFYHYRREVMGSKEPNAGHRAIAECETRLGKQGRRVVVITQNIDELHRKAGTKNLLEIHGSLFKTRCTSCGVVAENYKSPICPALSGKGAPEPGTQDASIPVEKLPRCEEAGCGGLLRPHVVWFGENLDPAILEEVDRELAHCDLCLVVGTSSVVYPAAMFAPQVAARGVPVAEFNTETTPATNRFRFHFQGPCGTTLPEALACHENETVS
The term Tm denotes the temperature at the midpoint of the melting transition. Turning to `Cc1ccc(C(=O)Nc2ccc(S(=O)(=O)O)c3cc(S(=O)(=O)O)cc(S(=O)(=O)O)c23)cc1NC(=O)c1cccc(NC(=O)Nc2cccc(C(=O)Nc3cc(C(=O)Nc4ccc(S(=O)(=O)O)c5cc(S(=O)(=O)O)cc(S(=O)(=O)O)c45)ccc3C)c2)c1`, the midpoint of thermal melting (Tm) stood at 51 °C.

On to `CC(=O)Nc1ccc(-c2csc(Nc3ccc(C(=O)O)c(O)c3)n2)cc1`, for which the Tm is 52.8 °C.

The target is the same in a further assay. Put plainly: Stabilization of human SIRT5 assessed as change in melting temperature at 100 uM by thermal shift assay. The essentials: as §1
Target sequence in this assay (Q9NXA8 37-310 limits assumed): as above
For orientation: ΔTm means the change in melting temperature against a reference sample. For `CC(=O)Nc1ccccc1-c1csc(NC(=S)Nc2ccc(C(=O)O)c(O)c2)n1`, the ΔTm is 0.9 °C. On to `O=C(O)c1ccc(NC(=S)Nc2nc(-c3ccc(Cl)cc3)cs2)cc1O`, for which the ΔTm worked out at 1.1 °C.

`O=C(O)c1ccc(NC(=S)Nc2nc(-c3ccc(F)cc3)cs2)cc1O`: the ΔTm worked out at 1.3 °C. With `COc1ccc(-c2csc(NC(=S)Nc3ccc(C(=O)O)c(O)c3)n2)cc1`, the thermal shift (ΔTm) turned out to be 0.9 °C. `N#Cc1ccc(-c2csc(NC(=S)Nc3ccc(C(=O)O)c(O)c3)n2)cc1F`: the shift in melting temperature (ΔTm) is 1.8 °C. The same measure, in the same setting: the value for `CC(=O)Nc1ccc(-c2csc(NC(=S)Nc3ccc(C(=O)O)c(O)c3)n2)cc1` was 2.5 °C; that for `O=C(O)c1ccc(NC(=S)Nc2nc(-c3ccc(Br)cc3)cs2)cc1O` was 1.2 °C.

`O=C(O)c1ccc(NC(=S)Nc2nc(-c3ccc(F)c(F)c3)cs2)cc1O`: the ΔTm is 1.8 °C. The same measure, in the same setting: the value for `O=C(O)c1ccc(NC(=S)Nc2nc(-c3cccc(C(F)(F)F)c3)cs2)cc1O` was 1.1 °C. Take `O=C(O)c1ccc(NC(=S)Nc2nc(-c3ccc([N+](=O)[O-])cc3F)cs2)cc1O`: the shift in melting temperature (ΔTm) was determined as 1.6 °C. Same read-out and setting: with `O=C(O)c1ccc(NC(=S)Nc2nc(-c3ccccc3F)cs2)cc1O` the figure was 1 °C.

On to `O=C(O)c1ccc(NC(=S)Nc2nc(-c3ccc([N+](=O)[O-])c(S(=O)(=O)NCc4ccccc4)c3)cs2)cc1O`, for which the ΔTm came to 1.8 °C.

For the compound `COc1cccc(-c2csc(NC(=S)Nc3ccc(C(=O)O)c(O)c3)n2)c1`, the shift in melting temperature (ΔTm) was 0.9 °C. Same read-out and setting: the value for `O=C(O)c1ccc(NC(=S)Nc2nc(-c3ccc([N+](=O)[O-])cc3)cs2)cc1O` was 1.8 °C; that for `CC(=O)Nc1cccc(-c2csc(NC(=S)Nc3ccc(C(=O)O)c(O)c3)n2)c1` was 1.5 °C. With `Cc1ccccc1-c1csc(NC(=S)Nc2ccc(C(=O)O)c(O)c2)n1`, the ΔTm amounted to 1.1 °C.

On to `CC(=O)Nc1ccc(-c2csc(Nc3ccc(C(=O)O)cc3)n2)cc1`, for which the ΔTm was 0.53 °C. Still for that read-out and setting: with `O=C(O)c1ccc(NC(=S)Nc2nc(-c3ccc(F)c(S(=O)(=O)NC4CCCC4)c3)cs2)cc1O` the figure was 1.3 °C; with `N#Cc1ccc(-c2csc(NC(=S)Nc3ccc(C(=O)O)c(O)c3)n2)c(F)c1`, 1.9 °C; with `CCOC(=O)c1ccc(Nc2nc(-c3ccc(NC(C)=O)cc3)cs2)cc1O`, 0.12 °C. As for `CNS(=O)(=O)c1ccc(-c2csc(NC(=S)Nc3ccc(C(=O)O)c(O)c3)n2)cc1`, the ΔTm is 0.9 °C. As to `O=C(O)c1ccc(NC(=S)Nc2nc(-c3ccc(F)cc3F)cs2)cc1O`, the thermal shift (ΔTm) stood at 1.9 °C. Same read-out and setting: with `O=C(O)c1ccc(NC(=S)Nc2nc(-c3ccc(O)cc3)cs2)cc1O` the figure was 0.8 °C. Regarding `O=C(O)c1ccc(NC(=S)Nc2nc(-c3ccc([N+](=O)[O-])c(F)c3)cs2)cc1O`, the ΔTm worked out at 1.8 °C. Same read-out and setting: with `CNS(=O)(=O)c1cccc(-c2csc(NC(=S)Nc3ccc(C(=O)O)c(O)c3)n2)c1` the figure was 0.8 °C; with `Cc1cccc(-c2csc(NC(=S)Nc3ccc(C(=O)O)c(O)c3)n2)c1`, 1.2 °C. On the same count and under the same terms, the value for `O=C(O)c1ccc(NC(=S)Nc2nc(-c3ccc(C(F)(F)F)cc3)cs2)cc1O` was 1.2 °C; that for `O=C(O)c1ccc(NC(=S)Nc2nc(-c3cccc(F)c3)cs2)cc1O` was 1.22 °C. `O=C(O)c1ccc(NC(=S)Nc2nc(-c3ccc(F)c(S(=O)(=O)NCc4ccccc4)c3)cs2)cc1O`: the ΔTm turned out to be 1.9 °C.

With `Cc1ccc(-c2csc(NC(=S)Nc3ccc(C(=O)O)c(O)c3)n2)cc1`, the thermal shift (ΔTm) amounted to 1.4 °C. On the same count and under the same terms, the value for `N#Cc1ccc(-c2csc(NC(=S)Nc3ccc(C(=O)O)c(O)c3)n2)cc1` was 2.1 °C; that for `O=C(O)c1ccc(NC(=S)Nc2nc(-c3cccc(O)c3)cs2)cc1O` was 0.72 °C. The same measure, in the same setting: the value for `CC(=O)Nc1ccc(-c2csc(Nc3ccc(C(=O)O)c(O)c3)n2)cc1` was 1.8 °C.
